Several values for one entry are separate records, joined by “and”; a condition that tells them apart may be missing. Equal entries are not always repeated. Where two headings read alike, the source gives them in different places. Where no end group is shown, it is not given here.
Columns and labels:
[1] = system: soluble receptor; settings: cited from earlier work
[2] = system: IM-9 cell receptors; settings: cited from earlier work
[3] = system: receptors on the human placental membrane; settings: ref 62; cited from earlier work
[4] = system: HepG2 cells; settings: ref 31; cited from earlier work
[5] = system: insulin receptor; settings: cited from earlier work
[6] = system: isolated rat adipocytes; settings: ref 16-18; cited from earlier work
[7] = system: IM-9 cell receptors; settings: ref 19; cited from earlier work
[8] = system: rat liver cells; settings: ref 20; cited from earlier work
[9] = system: rat adipocytes; settings: cited from earlier work
[10] = system: primary rat adipocytes; test: Insulin-stimulated lipogenesis; assay type: cell-based; settings: for maximal lipogenesis: compared with human insulin; for metabolic potency relative to human insulin: lipogenesis in primary rat adipocytes
Procedure, shortened: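 Adipocytes from male Sprague-Dawley rat epididymal fat pads, collagenase-digested (1 mg/mL, 45 min, 37 °C) in KRH with 3.5% BSA, 0.2 uM adenosine and 2 mM glucose. […] Lipid-extracted label counted, background (tracer without hormone) subtracted. Triplicates, three experiments, four-parameter logistic fit for ED50.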

[11] = system: soluble IR ectodomain (sIR); test: Homologous competition for soluble IR ectodomain, PEG precipitation; assay type: binding; settings: 15 pM tracer, 16 h at 4 °C; % of human insulin
[12] = system: NIH 3T3 fibroblasts overexpressing the wild-type human insulin receptor; test: [3H]thymidine incorporation; assay type: cell-based, mouse; settings: for relative mitogenic potency over relative metabolic potency: thymidine incorporation versus lipogenesis in rat adipocytes
[13] = system: rat fat pad; settings: relative to that of bovine insulin; cited from earlier work
[14] = target: T1, human insulin receptor on IM9 cells (Homo sapiens, UniProt P06213); test: Association kinetics of 125I-labeled insulins on IM9 cells; assay type: binding; settings: 125I-labeled ligand, 15 °C
T1 sequence (P06213 28-1370 isoform P06213-2 limits assumed): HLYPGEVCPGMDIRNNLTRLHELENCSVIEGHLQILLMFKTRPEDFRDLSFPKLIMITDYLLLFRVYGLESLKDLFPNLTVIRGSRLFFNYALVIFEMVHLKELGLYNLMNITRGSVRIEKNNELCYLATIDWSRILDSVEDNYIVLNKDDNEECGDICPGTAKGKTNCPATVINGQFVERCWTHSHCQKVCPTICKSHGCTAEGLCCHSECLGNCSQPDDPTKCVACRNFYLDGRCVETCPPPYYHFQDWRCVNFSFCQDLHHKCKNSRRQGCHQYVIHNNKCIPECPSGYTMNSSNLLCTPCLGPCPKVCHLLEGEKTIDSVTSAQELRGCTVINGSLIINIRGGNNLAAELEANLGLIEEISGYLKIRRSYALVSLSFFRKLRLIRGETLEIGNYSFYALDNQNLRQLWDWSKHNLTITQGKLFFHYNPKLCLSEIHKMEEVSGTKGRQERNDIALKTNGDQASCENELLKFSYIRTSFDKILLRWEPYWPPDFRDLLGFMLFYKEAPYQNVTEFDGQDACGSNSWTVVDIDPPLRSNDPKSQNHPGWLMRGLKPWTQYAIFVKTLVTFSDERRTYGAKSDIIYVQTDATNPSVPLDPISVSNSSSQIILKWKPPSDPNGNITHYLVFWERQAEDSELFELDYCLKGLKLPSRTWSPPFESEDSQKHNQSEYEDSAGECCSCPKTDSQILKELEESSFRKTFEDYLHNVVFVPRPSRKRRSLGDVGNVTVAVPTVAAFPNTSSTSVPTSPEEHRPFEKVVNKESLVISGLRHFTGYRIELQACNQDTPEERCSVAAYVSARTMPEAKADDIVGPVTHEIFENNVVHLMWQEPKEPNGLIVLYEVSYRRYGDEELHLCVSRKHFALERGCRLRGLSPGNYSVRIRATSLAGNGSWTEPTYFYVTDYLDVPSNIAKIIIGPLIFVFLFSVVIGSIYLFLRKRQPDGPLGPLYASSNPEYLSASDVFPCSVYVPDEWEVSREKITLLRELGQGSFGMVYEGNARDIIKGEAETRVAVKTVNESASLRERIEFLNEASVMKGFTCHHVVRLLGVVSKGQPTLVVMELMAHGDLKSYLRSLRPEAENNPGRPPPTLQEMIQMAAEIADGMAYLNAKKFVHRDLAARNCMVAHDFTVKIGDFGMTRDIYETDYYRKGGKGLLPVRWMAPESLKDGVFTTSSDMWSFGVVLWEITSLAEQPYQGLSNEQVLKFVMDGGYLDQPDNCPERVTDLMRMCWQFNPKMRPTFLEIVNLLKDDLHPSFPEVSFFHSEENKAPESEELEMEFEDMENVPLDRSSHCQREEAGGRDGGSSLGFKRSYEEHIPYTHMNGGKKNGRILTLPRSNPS
T1 sequence (P06213 763-1382 partner limits assumed): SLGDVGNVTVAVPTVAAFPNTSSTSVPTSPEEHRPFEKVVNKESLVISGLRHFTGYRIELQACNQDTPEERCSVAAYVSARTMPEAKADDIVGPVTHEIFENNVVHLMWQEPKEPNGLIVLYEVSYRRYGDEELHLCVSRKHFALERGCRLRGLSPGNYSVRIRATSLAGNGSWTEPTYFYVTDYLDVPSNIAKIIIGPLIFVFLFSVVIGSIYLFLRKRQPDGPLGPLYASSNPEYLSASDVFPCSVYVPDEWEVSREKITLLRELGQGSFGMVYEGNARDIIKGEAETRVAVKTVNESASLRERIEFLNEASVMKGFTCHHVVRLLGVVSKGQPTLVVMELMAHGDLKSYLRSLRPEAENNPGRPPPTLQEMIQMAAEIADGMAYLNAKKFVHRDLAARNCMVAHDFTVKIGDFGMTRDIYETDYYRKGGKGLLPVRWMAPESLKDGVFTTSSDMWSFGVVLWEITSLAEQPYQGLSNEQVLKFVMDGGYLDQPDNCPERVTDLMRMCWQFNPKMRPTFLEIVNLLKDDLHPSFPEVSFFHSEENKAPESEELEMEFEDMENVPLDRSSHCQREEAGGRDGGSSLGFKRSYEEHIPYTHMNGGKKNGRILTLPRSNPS

[15] = system: deoxyglucose transport; settings: ref 19; cited from earlier work
[16] = actual data were not shown; cited from earlier work
[17] = ref 66; cited from earlier work
[18] = target: T1, human insulin receptor on IM9 cells; test: Dissociation kinetics of 125I-labeled insulins from IM9 cells; assay type: binding; settings: prebound 6 h at 15 °C, 40-fold dilution

## B17 to Val: human insulin with B17 substitution to Val (literature) [reference compound]
[1]; solubilized receptor
  reduction of affinity, substitutions at B17: 2.5 fold

## B21 to Ala: human insulin with mutation of B21 to Ala (literature)
[2]; ref 26
  affinity in IM-9 cells: 226%
[3]
  decrease in the level of binding to receptors on the human placental membrane: ~2 fold

## HisA8 human insulin: human insulin with the ThrA8 to His mutation (literature)
[4]
  affinity relative to human insulin in HepG2 cells: 327%
[2]; ref 47, 56
  affinity relative to human insulin in IM-9 lymphocytes: 300%

## HisB10Asp: human insulin analogue, His to Asp at B10
[5]; ref 31, 46
  enhancement of the affinity and activity of human insulin: 3−5 fold

## IleA10 with Ser: insulin with substitution of IleA10 with Ser as in IGF-I and IGF-II (literature) [reference compound]
[5]; ref 64
  loss of affinity: 5 fold

## hagfish insulin: insulin from the Atlantic hagfish (Myxine glutinosa), gift from S. Falkmer (Insulin B chain RTTGHLCGKDLVNALYIACGVRGFFYDPTKM; Insulin A chain GIVEQCCHKRCSIYDLENYCN; ends and bridges not checked; cysteine pairing not given here; UniProt P01342 27-57; P01342 95-115, looked up)
[6]
  affinity for isolated rat adipocytes, % of that of porcine insulin: 23%
[7]
  maximal acceleration of dissociation of 125I-labeled porcine insulin: same maximal acceleration
  potency to accelerate the dissociation of 125I-labeled porcine insulin: 5 % of unlabeled porcine insulin
[8]
  potency in rat liver cells: 3%
[9]; ref 16
  biological activity in stimulating lipogenesis in rat adipocytes: 3.8%
[9]; ref 51
  biological activity in stimulating lipogenesis in rat adipocytes: 4.6%
[9]; same cells, relative to porcine insulin
  biological potency in stimulating lipogenesis: 3−5%
[10]
  maximal lipogenesis: same maximal lipogenesis as human insulin
  metabolic potency relative to human insulin: 8.4% and 8%
[11]
  relative affinity for the purified soluble human receptor ectodomain: 22%
[12]; thymidine incorporation
  mitogenic potency relative to human insulin: 32%
[12]
  relative mitogenic potency over relative metabolic potency: 3.8
[12]; thymidine incorporation, difference not statistically significant
  maximal stimulation: 75 % of that of human insulin
[13]
  biological activity in rat fat pad: 7%
[14]
  incubation time to reach apparent steady state of binding: 4 h
[15]
  biological activity for deoxyglucose transport: 5−10%
[16]
  mitogenic:metabolic potency ratio: 1.0

## insulin Wakayama: insulin with a ValA3 to Leu mutation found in a diabetic patient
[17]
  potency: 0.2%

## lamprey insulin: insulin purified from the islet organ of the river lamprey L. fluviatilis (Insulin B chain SALTGAGGTHLCGSHLVEALYVVCGDRGFFYTPSKT; Insulin A chain GIVEQCCHRKCSIYDMENYCN; ends and bridges not checked; cysteine pairing not given here; UniProt P68988 1-36; P68988 37-57, looked up)
[18]
  dissociation of 125I-labeled ligand by dilution alone: much slower
[1]; ref 9
  relative affinity for the soluble receptor based on IC50: 130%
[10]
  maximal lipogenesis: same maximal lipogenesis as human insulin
  metabolic potency relative to human insulin: 9.4% and 9%
[12]; thymidine incorporation
  mitogenic potency relative to human insulin: 54%
[12]
  relative mitogenic potency over relative metabolic potency: 5.8
[12]; thymidine incorporation, 10% FBS as maximal response
  maximal response: same maximal response as serum or human insulin
[14]
  incubation time to reach apparent steady state of binding: 6 h
